Results: ChEMBL document CHEMBL1150813, “Triterpene saponins from Vietnamese ginseng (Panax vietnamensis) and their hepatocytoprotective activity” (J Nat Prod, 2001)

Key:
Assay type in all cases: functional
[1] = tested on: Hepatocyte; assay: Hepatoprotective activity in mouse hepatocytes assessed inhibition of D-galactosamine/TNFalpha-induced cell death dosed administered before 30 mins of TNFalpha challenge measured after 18 hrs
Summary of the method: (§1)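 Primary mouse hepatocytes, isolated by collagenase perfusion, were cultured in William's E medium with 10% calf serum, dexamethasone and insulin at 1.5×10^4 cells/well. TNF-α (100 ng/mL) was added 30 min later. Viability was read by MTT after 18 h. Values are mean ± SD, n = 4 (normal and control n = 8), with Student's t-test versus control.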

[2] = tested on: Hepatocyte; assay: Hepatoprotective activity against D-galactosamine/TNFalpha-induced cell death in mouse hepatocytes assessed cell survival rate at 100 uM administered before 30 mins of TNFalpha challenge measured after 18 hrs by MTT assay; summary of the method: as §1
[3] = tested on: Hepatocyte; assay: Hepatoprotective activity against D-galactosamine/TNFalpha-induced cell death in mouse hepatocytes assessed cell survival rate at 50 uM administered before 30 mins of TNFalpha challenge measured after 18 hrs by MTT assay; summary of the method: as §1
[4] = tested on: Hepatocyte; assay: Hepatoprotective activity in mouse hepatocytes assessed inhibition of D-galactosamine/TNFalpha-induced cell death at 100 uM administered before 30 mins of TNFalpha challenge measured after 18 hrs; summary of the method: as §1
[5] = tested on: Hepatocyte; assay: Hepatoprotective activity in mouse hepatocytes assessed inhibition of D-galactosamine/TNFalpha-induced cell death at 50 uM administered before 30 mins of TNFalpha challenge measured after 18 hrs; summary of the method: as §1
[6] = tested on: Hepatocyte; assay: Hepatoprotective activity in mouse hepatocytes assessed protection against D-galactosamine/TNFalpha-induced cell death at 100 uM administered before 30 mins of TNFalpha challenge measured after 18 hrs; summary of the method: as §1
[7] = tested on: Hepatocyte; assay: Hepatoprotective activity in mouse hepatocytes assessed protection against D-galactosamine/TNFalpha-induced cell death at 50 uM administered before 30 mins of TNFalpha challenge measured after 18 hrs; summary of the method: as §1
[8] = tested on: Hepatocyte; assay: Hepatoprotective activity against D-galactosamine/TNFalpha-induced cell death in mouse hepatocytes assessed cell survival rate at 25 uM administered before 30 mins of TNFalpha challenge measured after 18 hrs by MTT assay; summary of the method: as §1
[9] = tested on: Hepatocyte; assay: Hepatoprotective activity in mouse hepatocytes assessed protection against D-galactosamine/TNFalpha-induced cell death at 12.5 uM administered before 30 mins of TNFalpha challenge measured after 18 hrs; summary of the method: as §1
[10] = tested on: Hepatocyte; assay: Hepatoprotective activity in mouse hepatocytes assessed inhibition of D-galactosamine/TNFalpha-induced cell death at 12.5 uM administered before 30 mins of TNFalpha challenge measured after 18 hrs; summary of the method: as §1
[11] = tested on: Hepatocyte; assay: Hepatoprotective activity against D-galactosamine/TNFalpha-induced cell death in mouse hepatocytes assessed cell survival rate at 12.5 uM administered before 30 mins of TNFalpha challenge measured after 18 hrs by MTT assay; summary of the method: as §1
[12] = tested on: Hepatocyte; assay: Hepatoprotective activity in mouse hepatocytes assessed inhibition of D-galactosamine/TNFalpha-induced cell death at 25 uM administered before 30 mins of TNFalpha challenge measured after 18 hrs; summary of the method: as §1
[13] = tested on: Hepatocyte; assay: Hepatoprotective activity in mouse hepatocytes assessed protection against D-galactosamine/TNFalpha-induced cell death at 25 uM administered before 30 mins of TNFalpha challenge measured after 18 hrs; summary of the method: as §1
[14] = tested on: Hepatocyte; assay: Hepatoprotective activity in mouse hepatocytes assessed inhibition of D-galactosamine/TNFalpha-induced cell death at 200 uM administered before 30 mins of TNFalpha challenge measured after 18 hrs; summary of the method: as §1
[15] = tested on: Hepatocyte; assay: Hepatoprotective activity against D-galactosamine/TNFalpha-induced cell death in mouse hepatocytes assessed cell survival rate at 200 uM administered before 30 mins of TNFalpha challenge measured after 18 hrs by MTT assay; summary of the method: as §1
[16] = tested on: Hepatocyte; assay: Hepatoprotective activity in mouse hepatocytes assessed protection against D-galactosamine/TNFalpha-induced cell death at 200 uM administered before 30 mins of TNFalpha challenge measured after 18 hrs; summary of the method: as §1

SMILES | IC50 [1] | Survival [2] | Survival [3] | inhibition (INH) [4] | inhibition (INH) [5] | Activity [6] | Activity [7] | Survival [8] | Activity [9] | inhibition (INH) [10] | Survival [11] | inhibition (INH) [12] | Activity [13] | inhibition (INH) [14] | Survival [15] | Activity [16]
CC(=O)OC[C@H]1O[C@@H](O[C@H]2C[C@]3(C)[C@H](C[C@@H](O)[C@@H]4[C@@H]([C@]5(C)CC[C@@H](C(C)(C)O)O5)CC[C@]43C)[C@@]3(C)CC[C@H](O)C(C)(C)[C@H]23)[C@H](O[C@@H]2O[C@H](C)[C@@H](O)[C@H](O)[C@@H]2O)[C@@H](O)[C@@H]1O [VINA-GINSENOSIDE R1] | 47 µM | 57% | 45.6% | 89.8% | 51.7% | 71.5% | 29% | 33.1% | – | – | – | – | – | – | – | –
COc1cc(C2Oc3cc([C@H]4Oc5cc(O)cc(O)c5C(=O)[C@@H]4O)ccc3OC2CO)ccc1O (stereo partly drawn) [SILIBININ] | 14 µM | – | 75% | – | 149.7% | – | 64.3% | 60% | 17.3% | 43.4% | 43.1% | 99.7% | 42.8% | – | – | –
CC(C)(O)[C@@H]1CC[C@@](C)([C@H]2CC[C@]3(C)[C@@H]2[C@H](O)C[C@@H]2[C@@]4(C)CC[C@H](O)C(C)(C)[C@@H]4[C@@H](O[C@@H]4O[C@H](CO)[C@@H](O)[C@H](O)[C@H]4O[C@@H]4OC[C@@H](O)[C@H](O)[C@H]4O)C[C@]23C)O1 [MAJONOSIDE R2] | 82.4 µM | 46.4% | 41.1% | 55.2% | 37.5% | 19.3% | 16% | – | – | – | – | – | – | 83.3% | 54.8% | 35.5%
CC(C)=CCC[C@](C)(O)[C@H]1CC[C@]2(C)[C@@H]1[C@H](O)C[C@@H]1[C@@]3(C)CC[C@H](O)C(C)(C)[C@@H]3[C@@H](O[C@@H]3O[C@H](CO)[C@@H](O)[C@H](O)[C@H]3O)C[C@]12C [GINSENOSIDE RH1] | 105 µM | 40.8% | 38.1% | 36.6% | 27.4% | 15.6% | 11.7% | – | – | – | – | – | – | 80.5% | 54% | 34.3%
CC(C)=CCC[C@](C)(O[C@@H]1O[C@H](CO)[C@@H](O)[C@H](O)[C@H]1O)[C@H]1CC[C@]2(C)[C@@H]1[C@H](O)C[C@@H]1[C@@]3(C)CC[C@H](O)C(C)(C)[C@@H]3[C@@H](O[C@@H]3O[C@H](CO)[C@@H](O)[C@H](O)[C@H]3O[C@@H]3O[C@@H](C)[C@H](O)[C@@H](O)[C@H]3O)C[C@]12C [GINSENOSIDE RE] | 119 µM | 41.2% | 36.4% | 37% | 21.1% | 15.9% | 8.9% | – | – | – | – | – | – | 74.3% | 52.4% | 31.9%
CC(C)=CCC[C@](C)(O[C@@H]1O[C@H](CO[C@@H]2OC[C@H](O)[C@H](O)[C@H]2O)[C@@H](O)[C@H](O)[C@H]1O)[C@H]1CC[C@]2(C)[C@@H]1[C@H](O)C[C@@H]1[C@@]3(C)CC[C@H](O[C@@H]4O[C@H](CO)[C@@H](O)[C@H](O)[C@H]4O[C@@H]4O[C@H](CO)[C@@H](O)[C@H](O)[C@H]4O)C(C)(C)[C@@H]3CC[C@]12C [GINSENOSIDE RB2] | 105 µM | 44.7% | 36.7% | 48.8% | 22.1% | 21% | 7.6% | – | – | – | – | – | – | 100.8% | 60.3% | 43.3%
